# Results collected from several papers.
# Protocols differ between the studies behind these lines.
# CSF1R: Macrophage colony-stimulating factor 1 receptor (CSF1R, Homo sapiens, UniProt P07333)
SMILES,target,observed,mode,technique,tested at,measurement,value
N#CC1(c2ccccn2)CCN(Cc2cc(C(=O)O)c(=O)n3ccccc23)CC1,CSF1R,cell-free assay,,competition with immobilised ligand,1 µM,remaining binding,95%
COCc1c(-c2cc3cc(C)cc(OC)c3s2)c2c(N)ncnn2c1CN1CCNC(=O)C1,CSF1R,cell-free assay,,competition with immobilised ligand,1 µM,inhibition,100%
O=c1[nH]c2ccccc2n1C1CCN(Cc2ccc(-c3[nH]c4cc5ncnc5cc4nc3-c3ccccc3)cc2)CC1,CSF1R,cell-free assay,,,0.5 µM,remaining signal,97%
Nc1ncc(-c2nc(N3CCOCC3)nc(N3CCOCC3)n2)c(C(F)F)n1,CSF1R,cell-free assay,,competition with immobilised ligand,10 µM,remaining binding,14%
Cn1cc(-c2cccc(N3CCc4c(sc5c4CC(C)(C)C5)C3=O)c2CO)cc(Nc2ccncn2)c1=O,CSF1R,enzyme activity,inhibitor,,1 µM,inhibition,6%
COc1ncccc1-c1cnn2ccc(N3CCN(C(=O)OC(C)C)CC3)nc12,CSF1R,binding,,competition with immobilised ligand,1 µM,remaining binding,100%
C#Cc1n[nH]c2c(-c3cn(C(C)c4ccccn4)c(=O)[nH]c3=O)cc(F)cc12 (centres unmarked),CSF1R,enzyme activity,inhibitor,,1 µM,inhibition,5.8%
Cn1cc(-c2cc(F)cc(N3CCn4c(cc5c4CCCC5)C3=O)c2CO)cc(Nc2ccc(N3CCN(C4COC4)CC3)cn2)c1=O,CSF1R,enzyme activity,inhibitor,,0.1 µM,inhibition,13%
CC(C)(C)c1cc(C=C(C#N)C#N)cc(Br)c1O,CSF1R,enzyme activity,inhibitor,,0.5 µM,remaining activity,96.8%
Cn1cncc1[C@](O)(COc1ccc(C#N)cc1-c1ccc(OC(F)(F)F)cc1)c1ccc(C#N)cc1,"Macrophage colony-stimulating factor 1 receptor, autoinhibited (CSF1R, Homo sapiens, UniProt P07333)",cell-free assay,,competition with immobilised ligand,1 µM,remaining binding,93%
C#Cc1n[nH]c2c(-c3cn([C@@H](C)c4ccccc4)c(=O)[nH]c3=O)cc(F)cc12,CSF1R,enzyme activity,inhibitor,,0.1 µM,inhibition,4.9%
